Measured values published in ChEMBL document CHEMBL4145618, “Constraining Endomorphin-1 by β,α-Hybrid Dipeptide/Heterocycle Scaffolds: Identification of a Novel κ-Opioid Receptor Selective Partial Agonist” (J Med Chem, 2018).
Activity calls are given as the source filed them.

Legend:
Mu-type opioid receptor [1] = molecular target: T1, Mu-type opioid receptor (Homo sapiens, UniProt P35372); assay: Agonist activity at human mu opioid receptor expressed in HEK293 assessed as inhibition forskolin-induced cAMP accumulation at 0.00001 to 100 uM after 15 mins by EIA relative to control; type: functional, cell-based
T1 sequence (P35372 whole entry): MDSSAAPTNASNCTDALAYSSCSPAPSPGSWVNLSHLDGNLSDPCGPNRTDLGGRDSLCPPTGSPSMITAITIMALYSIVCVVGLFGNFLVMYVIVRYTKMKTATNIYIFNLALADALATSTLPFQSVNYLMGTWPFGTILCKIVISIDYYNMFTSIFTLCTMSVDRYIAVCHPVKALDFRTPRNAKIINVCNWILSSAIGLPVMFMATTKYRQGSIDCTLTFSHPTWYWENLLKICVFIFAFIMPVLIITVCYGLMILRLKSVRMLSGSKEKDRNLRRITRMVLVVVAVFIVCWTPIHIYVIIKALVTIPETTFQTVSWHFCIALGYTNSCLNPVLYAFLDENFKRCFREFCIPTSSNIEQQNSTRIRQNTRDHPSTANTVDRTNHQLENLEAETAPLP
Summary of the method: (§1)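 Whole HEK-293 cells stably expressing human KOR or MOR, in serum-free medium with 0.5 mM IBMX. Cells exposed 15 min at 37°C to 10 µM forskolin, with or without test agent. KOR co-treatment run: U50,488 1 pM–100 µM with or without 1 µM test agent. cAMP measured by enzyme immunoassay.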

Mus musculus [2] = assay: Antinociceptive activity in CD1 mouse assessed as increase in latency to response at 20 mg/kg, ip measured at 15 mins post dose by tail immersion test relative to control; type: functional
Summary of the method: (§2)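 Mouse warm-water tail immersion at 52 ± 0.5 °C. Control withdrawal latency recorded before dosing; only mice responding within 5 s were used. Vehicle or compound given ip at 10 or 20 mg/kg. Where stated, norBNI 10 mg/kg given 30 min before compound. Test latency taken with 10 s cutoff. MPE% = 100 × (TL − CL)/(10 − CL); n = 6.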

Mu-type opioid receptor [3] = molecular target: T1, Mu-type opioid receptor; assay: Displacement of [3H]DAMGO from human mu opioid receptor expressed in HEK293 cell membranes after 2 hrs by liquid scintillation spectrometry
Summary of the method: (§3)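 Membranes from HEK-293 cells stably expressing human opioid receptors. Radioligands: [3H]DAMGO for MOR, [3H]diprenorphine for DOR, [3H]U69,593 for KOR. Competitor range 10^-12–10^-4 M, 120 min at 25°C, Tris-HCl buffer with 0.3% BSA. Unlabelled ligands defined nonspecific binding. Bound label collected on 0.3% polyethylenimine-presoaked filters and counted by liquid scintillation. Ki from IC50 via Cheng-Prusoff.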

[4] = molecular target: T2, Kappa-type opioid receptor (Homo sapiens, UniProt P41145); assay: Agonist activity at human kappa opioid receptor expressed in HEK293 assessed as inhibition forskolin-induced cAMP accumulation at 0.00001 to 100 uM after 15 mins by cAMP EIA relative to control; type: functional, cell-based; summary of the method: as §1
T2 sequence (P41145 whole entry): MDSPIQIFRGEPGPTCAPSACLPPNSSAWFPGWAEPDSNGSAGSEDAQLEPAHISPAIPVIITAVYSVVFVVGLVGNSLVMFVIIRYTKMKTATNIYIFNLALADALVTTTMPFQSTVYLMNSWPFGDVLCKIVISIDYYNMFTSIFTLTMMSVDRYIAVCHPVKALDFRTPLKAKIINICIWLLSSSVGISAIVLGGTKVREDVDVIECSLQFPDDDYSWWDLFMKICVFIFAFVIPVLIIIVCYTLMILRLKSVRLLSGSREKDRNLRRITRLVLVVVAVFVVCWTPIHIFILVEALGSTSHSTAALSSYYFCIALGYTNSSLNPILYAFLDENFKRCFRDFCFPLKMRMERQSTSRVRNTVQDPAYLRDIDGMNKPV

[5] = molecular target: T2, Kappa-type opioid receptor; assay: Agonist activity at human kappa opioid receptor expressed in HEK293 assessed as inhibition forskolin-induced cAMP accumulation after 15 mins by EIA; type: functional, cell-based; summary of the method: as §1
[6] = molecular target: Delta-type opioid receptor (Homo sapiens, UniProt P41143); assay: Displacement of [3H]diprenorphine from human delta opioid receptor expressed in HEK293 cell membranes after 2 hrs by liquid scintillation spectrometry
Chain of Delta-type opioid receptor (P41143 whole entry): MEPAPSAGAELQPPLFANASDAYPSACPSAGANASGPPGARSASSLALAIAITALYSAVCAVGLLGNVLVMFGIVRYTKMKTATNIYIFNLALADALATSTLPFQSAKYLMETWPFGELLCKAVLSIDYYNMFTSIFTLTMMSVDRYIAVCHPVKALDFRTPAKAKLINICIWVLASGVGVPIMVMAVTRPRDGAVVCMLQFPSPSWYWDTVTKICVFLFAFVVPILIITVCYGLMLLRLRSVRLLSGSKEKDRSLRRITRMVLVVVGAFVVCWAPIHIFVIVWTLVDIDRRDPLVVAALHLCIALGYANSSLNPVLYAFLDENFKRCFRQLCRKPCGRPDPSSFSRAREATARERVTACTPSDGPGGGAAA

Mus musculus [7] = assay: Antinociceptive activity in CD1 mouse assessed as increase in latency to response at 10 mg/kg, ip measured at 15 mins post dose by tail immersion test; type: functional, organism-based; summary of the method: as §2
[8] = molecular target: T2, Kappa-type opioid receptor; assay: Displacement of [3H]U69,593 from human kappa opioid receptor expressed in HEK293 cell membranes after 2 hrs by liquid scintillation spectrometry; summary of the method: as §3
[9] = molecular target: T2, Kappa-type opioid receptor; assay: Agonist activity at human kappa opioid receptor expressed in HEK293 assessed as inhibition forskolin-induced cAMP accumulation at 1 uM after 15 mins in presence of U50,488 by EIA; type: functional, cell-based; summary of the method: as §1
Mus musculus [10] = assay: Antinociceptive activity in CD1 mouse assessed as increase in latency to response at 20 mg/kg, ip measured at 15 mins post dose in presence of KOR antagonist nor-BNI by tail immersion test; type: functional, organism-based; summary of the method: as §2
Mus musculus [11] = assay: Antinociceptive activity in CD1 mouse assessed as increase in latency to response at 20 mg/kg, ip measured at 30 mins post dose by tail immersion test relative to control; type: functional; summary of the method: as §2
[12] = Drug metabolism in mouse serum assessed as compound hydrolysis after 1 hr by RP-HPLC analysis; type: ADME, cell-free; conditions: read-out: Drug metabolism
Summary of the method: (§4)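 Peptides incubated in mouse serum at 37°C for up to 4 h and sampled over time. Enzymatic activity stopped with cold acetonitrile, then centrifuged. Intact peptide in the supernatant quantified by reversed-phase HPLC, with ESI-MS analysis.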

Mu-type opioid receptor [13] = molecular target: T1, Mu-type opioid receptor; assay: Agonist activity at human mu opioid receptor expressed in HEK293 assessed as inhibition forskolin-induced cAMP accumulation after 15 mins by EIA; type: functional, cell-based; summary of the method: as §1
[14] = Drug metabolism in mouse serum assessed as compound hydrolysis after 4 hrs by RP-HPLC analysis; type: ADME, cell-free; conditions: read-out: Drug metabolism; summary of the method: as §4

Compound	Emax (Mu-type opioid receptor [1]) [%]	Ki (Mu-type opioid receptor [3]) [µM]	Ki [6] [µM]	Ki [8] [µM]	other results
N[C@@H](Cc1ccc(O)cc1)C(=O)N1CCC[C@H]1C(=O)N[C@@H](Cc1c[nH]c2ccccc12)C(=O)N[C@@H](Cc1ccccc1)C(=O)O	53				
NC(=O)[C@H](Cc1ccccc1)NC(=O)[C@H](Cc1c[nH]c2ccccc12)N1C(=O)O[C@@H](CNC(=O)[C@@H](N)Cc2ccc(O)cc2)C1=O		> 100	> 100	0.0098	MPE (Mus musculus [2]): 60%; Emax [4]: 40%; IC50 [5]: 0.00022 µM; Activity (Mus musculus [7]): Active; inhibition [9]: 40%; Activity (Mus musculus [10]): inactive; MPE (Mus musculus [11]): 42%; metabolised at 1 h [12]: < 5%
NC(=O)[C@H](Cc1ccccc1)NC(=O)[C@@H](Cc1c[nH]c2ccccc12)N1C(=O)O[C@H](CNC(=O)[C@@H](N)Cc2ccc(O)cc2)C1=O	50	0.24	> 100	> 100	IC50 (Mu-type opioid receptor [13]): 0.016 nM; metabolised at 4 h [14]: < 10%
NC(=O)[C@H](Cc1ccccc1)NC(=O)[C@H](Cc1c[nH]c2ccccc12)N1C(=O)O[C@H](CNC(=O)[C@@H](N)Cc2ccc(O)cc2)C1=O		> 100	> 100	> 100	
NC(=O)[C@H](Cc1ccccc1)NC(=O)[C@@H](Cc1c[nH]c2ccccc12)N1C(=O)O[C@@H](CNC(=O)[C@@H](N)Cc2ccc(O)cc2)C1=O		> 100	> 100	> 100	
